Measurements as given in PubChem BioAssay AID624015 (Broad Institute, 2012).

Molecular target: Scavenger receptor class B member 1 (Mus musculus) (UniProt Q61009)
Test: inhibitors of HDL-directed cholesterol efflux via mutant SR-BI, dose response, mechanism study for SR-BI HDL uptake inhibitor project, cell-based, ldlA CHO C384S mutant, [3H]cholesterol, powder samples, set 2 (AID 624015)
Conditions: [3H]cholesterol efflux to HDL
Method in brief: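 Assay system: ldlA CHO cells expressing Cys384S-mutant SR-BI, radiolabel-loaded. Incubation: 1 h compound pre-incubation, then 2 h HDL efflux, 37 °C. Buffer or medium: HEPES pH 7.4 buffered medium, FAF-BSA equilibrated. Detection: scintillation counting, medium and cell lysate.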

Sequence of Scavenger receptor class B member 1 (Mus musculus) (Q61009 whole entry, looked up): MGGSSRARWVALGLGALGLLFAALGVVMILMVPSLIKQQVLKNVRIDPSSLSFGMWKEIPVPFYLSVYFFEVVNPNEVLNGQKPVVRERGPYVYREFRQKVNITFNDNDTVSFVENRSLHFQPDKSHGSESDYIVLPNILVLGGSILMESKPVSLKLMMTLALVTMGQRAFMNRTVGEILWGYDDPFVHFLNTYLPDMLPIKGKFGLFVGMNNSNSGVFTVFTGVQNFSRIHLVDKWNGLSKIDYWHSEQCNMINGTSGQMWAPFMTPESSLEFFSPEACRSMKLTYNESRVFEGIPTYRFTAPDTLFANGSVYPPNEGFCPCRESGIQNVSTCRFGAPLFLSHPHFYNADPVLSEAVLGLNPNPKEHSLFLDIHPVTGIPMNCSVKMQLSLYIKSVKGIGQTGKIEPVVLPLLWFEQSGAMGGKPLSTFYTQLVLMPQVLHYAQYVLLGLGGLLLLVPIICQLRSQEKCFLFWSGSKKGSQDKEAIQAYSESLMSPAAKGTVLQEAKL

AC50: 250 nM
Structure (SMILES): CC(C)NC(=O)Nc1ccc2c(c1)C(=O)N([C@H](C)CO)C[C@@H](C)[C@H](CN(C)S(=O)(=O)c1ccc(Cl)cc1)O2
